Reference: ChEMBL document CHEMBL1151230, “Cytotoxic triterpenoids from Acridocarpus vivy from the Madagascar rain forest” (J Nat Prod, 2004)
In brackets after ≈: the same amount, converted by molar mass.

test system: A2780; assay: Cytotoxicity against human A2780 cells; type: functional, cell-based
Procedure, shortened: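 Growth inhibition of the human ovarian cancer line A2780. IC50 is the concentration giving 50% inhibition of growth, reported in µg/mL. Actinomycin D served as positive control. Run at Virginia Polytechnic Institute following an earlier published procedure.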

SMILES | IC50
CC1(C)C=C2[C@H]3CC[C@@H]4[C@@]5(C)CCC(=O)[C@](C)(C=O)[C@@H]5CC[C@@]4(C)[C@]3(C)CC[C@@]2(C(=O)O)CC1 | 0.7 µg/mL (≈ 1.49 µM)
CC1(C)C=C2[C@H]3CC[C@@H]4[C@@]5(C)CCC(=O)[C@](C)(CO)[C@@H]5CC[C@@]4(C)[C@]3(C)CC[C@@]2(C(=O)O)CC1 | 15.9 µg/mL (≈ 33.8 µM)
CC(=O)OC[C@@]1(C)C(=O)CC[C@@]2(C)[C@H]1CC[C@]1(C)[C@@H]2CC[C@@H]2C3=CC(C)(C)CC[C@]3(C(=O)O)CC[C@]21C | 11.6 µg/mL (≈ 22.6 µM)
CC(=O)O[C@@H]1CC[C@]2(C)[C@H]3CC[C@@H]4C5=CC(C)(C)CC[C@]5(C(=O)O)CC[C@@]4(C)[C@]3(C)CC[C@H]2C1(C)C | 15.3 µg/mL (≈ 30.7 µM)
COc1cc(O)c2c(=O)cc(-c3ccc(O)cc3)oc2c1 [GENKWANIN] | > 20 µg/mL
CC1(C)C=C2[C@H]3CC[C@@H]4[C@@]5(C)CCC(=O)C(C)(C)[C@@H]5CC[C@@]4(C)[C@]3(C)CC[C@@]2(C(=O)O)CC1 [MORONIC ACID] | 13.1 µg/mL (≈ 28.8 µM)
CC1(C)CC[C@]2(C(=O)O)CC[C@]3(C)C(=CC[C@@H]4[C@@]5(C)CC[C@H](O)C(C)(C)[C@@H]5CC[C@]43C)[C@@H]2C1 [OLEANOLIC_ACID] | 8 µg/mL (≈ 17.5 µM)
C[C@H]1[C@H](C)CC[C@]2(C(=O)O)CC[C@]3(C)C(=CC[C@@H]4[C@@]5(C)CC[C@H](O)C(C)(C)[C@@H]5CC[C@]43C)[C@H]12 [URSOLIC ACID] | 9.2 µg/mL (≈ 20.1 µM)
COc1cc(O)c2c(=O)cc(-c3ccc(O)c(OC)c3)oc2c1 [VELUTIN] | > 20 µg/mL
